Reference: ChEMBL document CHEMBL1128519, “Semisynthetic chemical modification of the antifungal lipopeptide echinocandin B (ECB): structure-activity studies of the lipophilic and geometric parameters of polyarylated acyl analogs of ECB” (J Med Chem, 1995)
≈ marks a conversion by molar mass, not a printed value. Numbered stars: 1 amine (or outer) side, 2 acyl side, 3 side chain; on linkers, the order of the positions; unused ones are H or OH. Bridge positions count the residues as written; N and C are the ends. Square brackets hold non-standard residues; d marks the D form. Peptide text beside a SMILES is read from it. * marks the point of attachment. Orn(4R-OH,5R-OH) = O=C([C@H](C[C@@H](O)[C@@H](O)N[*:3])N[*:1])[*:2]; hTyr(3S-OH,4S-OH) = N[C@H](C(=O)O)[C@H](O)[C@@H](O)c1ccc(O)cc1; Pro(3S-OH,4S-Me) = C[C@H]1CN[C@H](C(=O)O)[C@H]1O; X25 = CCCCCCCCCCCCC(Oc1ccc(-c2ccccc2)cc1)C(=O)*; X18 = O=C(c1ccc(C#Cc2ccc(-c3ccccc3)cc2)cc1)*; X11 = CCC(CC)COc1ccc(-c2ccc(C(=O)*)cc2)cc1; X13 = O=C(CCCCCCCCCCOc1ccc(-c2ccccc2)cc1)*; X22 = O=C(c1ccc(-c2ccc(OCC3CCCC3)cc2)cc1)*; X24 = CCCCC(Oc1ccc(-c2ccccc2)cc1)C(=O)*; X10 = CCCCc1ccc(COc2ccc(C(=O)*)cc2)cc1; X21 = CCCCOc1ccc(-c2ccc(C(=O)*)cc2)cc1; X26 = CCCCOc1ccc(Cc2ccc(C(=O)*)cc2)cc1; X28 = CCCCOc1ccc(Oc2ccc(C(=O)*)cc2)cc1; X23 = O=C(CCCCCOc1ccc(-c2ccccc2)cc1)*; X27 = CCCCCCCCCCOc1cc2ccccc2cc1C(=O)*; X12 = CCCCCCCCCCOCCOc1ccc(C(=O)*)cc1; X15 = CCCCCCOc1ccc2cc(C(=O)*)ccc2c1; X19 = CCCCCCCCOCCOc1ccc(C(=O)*)cc1; X30 = CCCCCCOc1cc2ccccc2cc1C(=O)*; Hyp = O=C(O)[C@@H]1C[C@@H](O)CN1; X29 = CCCCCOCCOc1ccc(C(=O)*)cc1

How the values were obtained:
Candida albicans [1] = experiment: Antifungal activity against Candida albicans; assay type: functional
Summary of the method: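 Broth microdilution, C. albicans A26 (ATCC 62342) grown on Sabouraud dextrose agar at 35 °C; inoculum 1 × 10^5 conidia/mL in antibiotic 3 broth. Compounds dissolved at 1.0 mg/mL in methanol, 2-fold serial dilutions from 80 µg/mL, duplicate. Read after 48 h at 35 °C. MIC = lowest concentration completely inhibiting visible growth.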

[2] = biological target: Beta-1,3-glucan synthase (Candida albicans) (UniProt O13428); experiment: In vitro inhibition of glucan synthase obtained from Candida albicans at a concentration of 10 ug/mL.
Summary of the method: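 Purified, solubilized β-(1,3)-D-glucan synthase prepared from C. albicans. Percent inhibition measured at 10 µg/mL compound, single determination.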

Candida albicans [3] = experiment: In vivo antifungal activity administered intraperitoneally against Candida albicans infections in mice.; assay type: functional; conditions: ip
Summary of the method: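 Male ICR mice (18-20 g), X-irradiated with 400 r 24 h before iv tail-vein infection with 2 × 10^6 C. albicans A26 cells in saline. Compounds suspended in β-cyclodextrin, given parenterally at 0, 4, 24 and 48 h post-infection. 10 mice per dose, top dose 10 mg/kg with 2-fold dilutions down to 0.039 mg/kg. 7-day survival; ED50 by Reed-Muench.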

Sequence of Beta-1,3-glucan synthase (Candida albicans) (O13428 as listed by the source): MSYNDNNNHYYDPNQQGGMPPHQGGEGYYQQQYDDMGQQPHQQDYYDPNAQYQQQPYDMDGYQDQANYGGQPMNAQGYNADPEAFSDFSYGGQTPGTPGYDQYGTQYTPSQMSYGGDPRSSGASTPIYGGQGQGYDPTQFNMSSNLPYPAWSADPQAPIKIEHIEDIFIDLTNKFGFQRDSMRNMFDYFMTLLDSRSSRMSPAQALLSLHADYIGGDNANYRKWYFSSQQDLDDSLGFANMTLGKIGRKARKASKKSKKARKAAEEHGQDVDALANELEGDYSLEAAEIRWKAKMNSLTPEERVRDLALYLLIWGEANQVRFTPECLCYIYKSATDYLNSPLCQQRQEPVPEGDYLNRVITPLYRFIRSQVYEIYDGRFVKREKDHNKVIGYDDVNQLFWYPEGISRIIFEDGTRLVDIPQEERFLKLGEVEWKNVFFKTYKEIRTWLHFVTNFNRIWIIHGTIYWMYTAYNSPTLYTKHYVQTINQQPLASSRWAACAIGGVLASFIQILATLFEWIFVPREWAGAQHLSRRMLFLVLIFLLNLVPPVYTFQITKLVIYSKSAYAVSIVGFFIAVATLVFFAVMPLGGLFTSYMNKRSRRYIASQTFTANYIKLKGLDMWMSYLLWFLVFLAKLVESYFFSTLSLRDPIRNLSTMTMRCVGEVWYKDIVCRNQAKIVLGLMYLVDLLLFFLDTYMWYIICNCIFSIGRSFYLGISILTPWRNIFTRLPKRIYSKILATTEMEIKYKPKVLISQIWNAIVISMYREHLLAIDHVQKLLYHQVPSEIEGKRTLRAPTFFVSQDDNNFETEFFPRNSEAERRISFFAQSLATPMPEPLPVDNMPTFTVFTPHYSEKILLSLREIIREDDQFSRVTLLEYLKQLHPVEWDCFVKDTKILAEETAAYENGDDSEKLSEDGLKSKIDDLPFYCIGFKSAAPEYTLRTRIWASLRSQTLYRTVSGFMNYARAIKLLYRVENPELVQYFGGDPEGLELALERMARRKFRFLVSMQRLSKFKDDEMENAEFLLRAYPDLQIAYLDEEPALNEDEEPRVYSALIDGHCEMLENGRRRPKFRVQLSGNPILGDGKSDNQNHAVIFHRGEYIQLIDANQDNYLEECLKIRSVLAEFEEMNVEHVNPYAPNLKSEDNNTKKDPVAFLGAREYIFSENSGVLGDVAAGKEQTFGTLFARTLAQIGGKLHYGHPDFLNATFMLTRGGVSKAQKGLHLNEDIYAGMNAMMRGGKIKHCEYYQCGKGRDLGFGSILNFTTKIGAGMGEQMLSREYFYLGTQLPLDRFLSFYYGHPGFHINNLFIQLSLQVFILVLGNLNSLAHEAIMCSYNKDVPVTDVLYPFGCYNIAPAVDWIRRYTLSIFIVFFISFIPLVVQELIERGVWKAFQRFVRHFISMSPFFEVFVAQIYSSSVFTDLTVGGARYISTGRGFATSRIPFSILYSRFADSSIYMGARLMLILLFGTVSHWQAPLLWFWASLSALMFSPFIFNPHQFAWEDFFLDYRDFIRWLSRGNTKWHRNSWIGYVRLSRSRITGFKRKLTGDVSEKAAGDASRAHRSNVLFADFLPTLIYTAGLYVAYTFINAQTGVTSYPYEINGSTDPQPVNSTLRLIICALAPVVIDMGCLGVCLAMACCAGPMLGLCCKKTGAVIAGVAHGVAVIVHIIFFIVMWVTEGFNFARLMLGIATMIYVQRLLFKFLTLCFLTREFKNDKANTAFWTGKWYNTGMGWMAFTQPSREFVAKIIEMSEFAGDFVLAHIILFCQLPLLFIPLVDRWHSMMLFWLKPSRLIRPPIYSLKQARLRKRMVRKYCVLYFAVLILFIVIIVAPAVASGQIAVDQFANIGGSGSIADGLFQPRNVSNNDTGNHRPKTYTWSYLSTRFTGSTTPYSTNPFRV

Row | Structure (SMILES) | MIC (Candida albicans [1]) [µg/mL] | inhibition [2] [%] | ED50 (Candida albicans [3]) [mg/kg]
1 | CCCCCCCCCCOc1cc2ccccc2cc1C(=O)N[C@H]1C[C@@H](O)[C@@H](O)NC(=O)[C@@H]2[C@@H](O)[C@@H](C)CN2C(=O)[C@H]([C@@H](C)O)NC(=O)[C@H]([C@H](O)[C@@H](O)c2ccc(O)cc2)NC(=O)[C@@H]2C[C@@H](O)CN2C(=O)[C@H]([C@@H](C)O)NC1=O (X27-[Orn(4R-OH,5R-OH)]T[Hyp][hTyr(3S-OH,4S-OH)]T[Pro(3S-OH,4S-Me)]; lactam 1-C) | 20 (≈ 18 µM) | 40.6 | 
2 | CCCCCCOc1ccc2cc(C(=O)N[C@H]3C[C@@H](O)[C@@H](O)NC(=O)[C@@H]4[C@@H](O)[C@@H](C)CN4C(=O)[C@H]([C@@H](C)O)NC(=O)[C@H]([C@H](O)[C@@H](O)c4ccc(O)cc4)NC(=O)[C@@H]4C[C@@H](O)CN4C(=O)[C@H]([C@@H](C)O)NC3=O)ccc2c1 (X15-[Orn(4R-OH,5R-OH)]T[Hyp][hTyr(3S-OH,4S-OH)]T[Pro(3S-OH,4S-Me)]; lactam 1-C) | 0.039 (≈ 0.0371 µM) | 77.7 | 2.8
3 | C[C@@H](O)[C@@H]1NC(=O)[C@H]([C@H](O)[C@@H](O)c2ccc(O)cc2)NC(=O)[C@@H]2C[C@@H](O)CN2C(=O)[C@H]([C@@H](C)O)NC(=O)[C@@H](NC(=O)c2ccc(C#Cc3ccc(-c4ccccc4)cc3)cc2)C[C@@H](O)[C@@H](O)NC(=O)[C@@H]2[C@@H](O)[C@@H](C)CN2C1=O (X18-[Orn(4R-OH,5R-OH)]T[Hyp][hTyr(3S-OH,4S-OH)]T[Pro(3S-OH,4S-Me)]; lactam 1-C) | 0.078 (≈ 0.0723 µM) | 78.2 | 1.7
4 | C[C@@H](O)[C@@H]1NC(=O)[C@H]([C@H](O)[C@@H](O)c2ccc(O)cc2)NC(=O)[C@@H]2C[C@@H](O)CN2C(=O)[C@H]([C@@H](C)O)NC(=O)[C@@H](NC(=O)CCCCCCCCCCOc2ccc(-c3ccccc3)cc2)C[C@@H](O)[C@@H](O)NC(=O)[C@@H]2[C@@H](O)[C@@H](C)CN2C1=O (X13-[Orn(4R-OH,5R-OH)]T[Hyp][hTyr(3S-OH,4S-OH)]T[Pro(3S-OH,4S-Me)]; lactam 1-C) | 0.02 (≈ 0.0176 µM) | 80.2 | 7.4
5 | CCCCCCOc1cc2ccccc2cc1C(=O)N[C@H]1C[C@@H](O)[C@@H](O)NC(=O)[C@@H]2[C@@H](O)[C@@H](C)CN2C(=O)[C@H]([C@@H](C)O)NC(=O)[C@H]([C@H](O)[C@@H](O)c2ccc(O)cc2)NC(=O)[C@@H]2C[C@@H](O)CN2C(=O)[C@H]([C@@H](C)O)NC1=O (X30-[Orn(4R-OH,5R-OH)]T[Hyp][hTyr(3S-OH,4S-OH)]T[Pro(3S-OH,4S-Me)]; lactam 1-C) | 20 (≈ 19 µM) | 19.4 | 
6 | CCC(CC)COc1ccc(-c2ccc(C(=O)N[C@H]3C[C@@H](O)[C@@H](O)NC(=O)[C@@H]4[C@@H](O)[C@@H](C)CN4C(=O)[C@H]([C@@H](C)O)NC(=O)[C@H]([C@H](O)[C@@H](O)c4ccc(O)cc4)NC(=O)[C@@H]4C[C@@H](O)CN4C(=O)[C@H]([C@@H](C)O)NC3=O)cc2)cc1 (X11-[Orn(4R-OH,5R-OH)]T[Hyp][hTyr(3S-OH,4S-OH)]T[Pro(3S-OH,4S-Me)]; lactam 1-C) | 0.039 (≈ 0.0362 µM) |  | 4.6
7 | CCCCc1ccc(COc2ccc(C(=O)N[C@H]3C[C@@H](O)[C@@H](O)NC(=O)[C@@H]4[C@@H](O)[C@@H](C)CN4C(=O)[C@H]([C@@H](C)O)NC(=O)[C@H]([C@H](O)[C@@H](O)c4ccc(O)cc4)NC(=O)[C@@H]4C[C@@H](O)CN4C(=O)[C@H]([C@@H](C)O)NC3=O)cc2)cc1 (X10-[Orn(4R-OH,5R-OH)]T[Hyp][hTyr(3S-OH,4S-OH)]T[Pro(3S-OH,4S-Me)]; lactam 1-C) | 0.156 (≈ 0.147 µM) | 68.9 | 6.7
8 | CCCCOc1ccc(-c2ccc(C(=O)N[C@H]3C[C@@H](O)[C@@H](O)NC(=O)[C@@H]4[C@@H](O)[C@@H](C)CN4C(=O)[C@H]([C@@H](C)O)NC(=O)[C@H]([C@H](O)[C@@H](O)c4ccc(O)cc4)NC(=O)[C@@H]4C[C@@H](O)CN4C(=O)[C@H]([C@@H](C)O)NC3=O)cc2)cc1 (X21-[Orn(4R-OH,5R-OH)]T[Hyp][hTyr(3S-OH,4S-OH)]T[Pro(3S-OH,4S-Me)]; lactam 1-C) | 0.078 (≈ 0.0743 µM) | 71.4 | 0.8
9 | C[C@@H](O)[C@@H]1NC(=O)[C@H]([C@H](O)[C@@H](O)c2ccc(O)cc2)NC(=O)[C@@H]2C[C@@H](O)CN2C(=O)[C@H]([C@@H](C)O)NC(=O)[C@@H](NC(=O)CCCCCOc2ccc(-c3ccccc3)cc2)C[C@@H](O)[C@@H](O)NC(=O)[C@@H]2[C@@H](O)[C@@H](C)CN2C1=O (X23-[Orn(4R-OH,5R-OH)]T[Hyp][hTyr(3S-OH,4S-OH)]T[Pro(3S-OH,4S-Me)]; lactam 1-C) | 1.25 (≈ 1.17 µM) | 69.1 | 
10 | CCCCCCCCOCCOc1ccc(C(=O)N[C@H]2C[C@@H](O)[C@@H](O)NC(=O)[C@@H]3[C@@H](O)[C@@H](C)CN3C(=O)[C@H]([C@@H](C)O)NC(=O)[C@H]([C@H](O)[C@@H](O)c3ccc(O)cc3)NC(=O)[C@@H]3C[C@@H](O)CN3C(=O)[C@H]([C@@H](C)O)NC2=O)cc1 (X19-[Orn(4R-OH,5R-OH)]T[Hyp][hTyr(3S-OH,4S-OH)]T[Pro(3S-OH,4S-Me)]; lactam 1-C) | 2.5 (≈ 2.33 µM) | 54.8 | 4.4
11 | CCCCC(Oc1ccc(-c2ccccc2)cc1)C(=O)N[C@H]1C[C@@H](O)[C@@H](O)NC(=O)[C@@H]2[C@@H](O)[C@@H](C)CN2C(=O)[C@H]([C@@H](C)O)NC(=O)[C@H]([C@H](O)[C@@H](O)c2ccc(O)cc2)NC(=O)[C@@H]2C[C@@H](O)CN2C(=O)[C@H]([C@@H](C)O)NC1=O (stereo partly drawn) (X24-[Orn(4R-OH,5R-OH)]T[Hyp][hTyr(3S-OH,4S-OH)]T[Pro(3S-OH,4S-Me)]; lactam 1-C) | 80 (≈ 75.2 µM) | 55.1 | 
12 | CCCCOc1ccc(Oc2ccc(C(=O)N[C@H]3C[C@@H](O)[C@@H](O)NC(=O)[C@@H]4[C@@H](O)[C@@H](C)CN4C(=O)[C@H]([C@@H](C)O)NC(=O)[C@H]([C@H](O)[C@@H](O)c4ccc(O)cc4)NC(=O)[C@@H]4C[C@@H](O)CN4C(=O)[C@H]([C@@H](C)O)NC3=O)cc2)cc1 (X28-[Orn(4R-OH,5R-OH)]T[Hyp][hTyr(3S-OH,4S-OH)]T[Pro(3S-OH,4S-Me)]; lactam 1-C) | > 20 | 66.7 | 
13 | C[C@@H](O)[C@@H]1NC(=O)[C@H]([C@H](O)[C@@H](O)c2ccc(O)cc2)NC(=O)[C@@H]2C[C@@H](O)CN2C(=O)[C@H]([C@@H](C)O)NC(=O)[C@@H](NC(=O)c2ccc(-c3ccc(OCC4CCCC4)cc3)cc2)C[C@@H](O)[C@@H](O)NC(=O)[C@@H]2[C@@H](O)[C@@H](C)CN2C1=O (X22-[Orn(4R-OH,5R-OH)]T[Hyp][hTyr(3S-OH,4S-OH)]T[Pro(3S-OH,4S-Me)]; lactam 1-C) | 0.039 (≈ 0.0362 µM) |  | 1.2
14 | CCCCCCCCCCOCCOc1ccc(C(=O)N[C@H]2C[C@@H](O)[C@@H](O)NC(=O)[C@@H]3[C@@H](O)[C@@H](C)CN3C(=O)[C@H]([C@@H](C)O)NC(=O)[C@H]([C@H](O)[C@@H](O)c3ccc(O)cc3)NC(=O)[C@@H]3C[C@@H](O)CN3C(=O)[C@H]([C@@H](C)O)NC2=O)cc1 (X12-[Orn(4R-OH,5R-OH)]T[Hyp][hTyr(3S-OH,4S-OH)]T[Pro(3S-OH,4S-Me)]; lactam 1-C) | 0.625 (≈ 0.567 µM) | 71.4 | 9.5
15 | CCCCOc1ccc(Cc2ccc(C(=O)N[C@H]3C[C@@H](O)[C@@H](O)NC(=O)[C@@H]4[C@@H](O)[C@@H](C)CN4C(=O)[C@H]([C@@H](C)O)NC(=O)[C@H]([C@H](O)[C@@H](O)c4ccc(O)cc4)NC(=O)[C@@H]4C[C@@H](O)CN4C(=O)[C@H]([C@@H](C)O)NC3=O)cc2)cc1 (X26-[Orn(4R-OH,5R-OH)]T[Hyp][hTyr(3S-OH,4S-OH)]T[Pro(3S-OH,4S-Me)]; lactam 1-C) | > 20 | 43.4 | 
16 | CCCCCCCCCCCCC(Oc1ccc(-c2ccccc2)cc1)C(=O)N[C@H]1C[C@@H](O)[C@@H](O)NC(=O)[C@@H]2[C@@H](O)[C@@H](C)CN2C(=O)[C@H]([C@@H](C)O)NC(=O)[C@H]([C@H](O)[C@@H](O)c2ccc(O)cc2)NC(=O)[C@@H]2C[C@@H](O)CN2C(=O)[C@H]([C@@H](C)O)NC1=O (stereo partly drawn) (X25-[Orn(4R-OH,5R-OH)]T[Hyp][hTyr(3S-OH,4S-OH)]T[Pro(3S-OH,4S-Me)]; lactam 1-C) | 0.312 (≈ 0.265 µM) | 83 | 
17 | CCCCCOCCOc1ccc(C(=O)N[C@H]2C[C@@H](O)[C@@H](O)NC(=O)[C@@H]3[C@@H](O)[C@@H](C)CN3C(=O)[C@H]([C@@H](C)O)NC(=O)[C@H]([C@H](O)[C@@H](O)c3ccc(O)cc3)NC(=O)[C@@H]3C[C@@H](O)CN3C(=O)[C@H]([C@@H](C)O)NC2=O)cc1 (X29-[Orn(4R-OH,5R-OH)]T[Hyp][hTyr(3S-OH,4S-OH)]T[Pro(3S-OH,4S-Me)]; lactam 1-C) | > 20 | 17.1 | 
